Measurements: ChEMBL document CHEMBL2384907, “Identification of substituted pyrimido[5,4-b]indoles as selective Toll-like receptor 4 ligands” (J Med Chem, 2013)
Calls of active or inactive are those of the source. No cut-off for these calls is given here.

Columns and labels:
Format in all cases: cell-based
[1] = molecular target: T1, Toll-like receptor 4 (Mus musculus) (UniProt Q9QUK6); assay: Activation of mouse TLR4 transfected in HEK293 cells after 18 hrs by SEAP assay relative to N-cyclohexyl-2-(4-oxo-3-phenyl-4,5-dihydro-3H-pyrimido[5,4-b]indol-2-ylthio)acetamide
T1 sequence (whole entry): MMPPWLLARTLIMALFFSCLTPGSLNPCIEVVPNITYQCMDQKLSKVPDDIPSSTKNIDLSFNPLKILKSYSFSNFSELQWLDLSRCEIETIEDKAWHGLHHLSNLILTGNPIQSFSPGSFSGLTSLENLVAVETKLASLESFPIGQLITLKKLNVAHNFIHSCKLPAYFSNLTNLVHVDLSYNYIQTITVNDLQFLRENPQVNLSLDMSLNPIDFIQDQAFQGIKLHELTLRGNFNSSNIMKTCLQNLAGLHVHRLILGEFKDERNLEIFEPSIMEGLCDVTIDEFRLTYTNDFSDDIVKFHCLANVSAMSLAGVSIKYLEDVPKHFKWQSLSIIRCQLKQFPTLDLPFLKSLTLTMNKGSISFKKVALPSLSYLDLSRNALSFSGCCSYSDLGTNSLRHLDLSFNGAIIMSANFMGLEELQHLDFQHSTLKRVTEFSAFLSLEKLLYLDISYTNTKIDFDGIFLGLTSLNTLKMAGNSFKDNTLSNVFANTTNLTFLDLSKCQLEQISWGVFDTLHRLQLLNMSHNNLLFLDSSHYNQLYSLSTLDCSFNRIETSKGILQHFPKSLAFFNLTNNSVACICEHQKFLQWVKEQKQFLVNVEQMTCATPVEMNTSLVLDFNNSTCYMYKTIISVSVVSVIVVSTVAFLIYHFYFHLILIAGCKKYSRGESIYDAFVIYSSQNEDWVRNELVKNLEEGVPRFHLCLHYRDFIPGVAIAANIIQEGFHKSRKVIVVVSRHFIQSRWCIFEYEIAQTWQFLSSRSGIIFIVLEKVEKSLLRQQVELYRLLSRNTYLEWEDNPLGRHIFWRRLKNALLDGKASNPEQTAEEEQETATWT
How it was run: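 Mouse TLR4 HEK-Blue cells (2.5 × 10^4/well) given titrated doses 312 nM–10 μM for 18 h, 0.5% DMSO vehicle; SEAP at 630 nm. Percent-activity curves, AUC by trapezoid method, normalized to reference hit set at 100. LPS 10 ng/mL control.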

[2] = molecular target: Toll-like receptor 4 (Homo sapiens) (UniProt O00206); assay: Activation of TLR4 in human PBMC cells assessed as AUC of IL8 release at 10 uM after 18 hrs by ELISA relative to N-cyclohexyl-2-(4-oxo-3-phenyl-4,5-dihydro-3H-pyrimido[5,4-b]indol-2-ylthio)acetamide
How it was run: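 Human PBMC from buffy coats, 1 × 10^6/mL in complete RPMI, 18 h at 37 °C, 5% CO2 with compound at 10 μM; IL-8 in supernatant by ELISA, normalized to reference hit set at 100. LPS 10 ng/mL positive control.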

[3] = molecular target: T2, Toll-like receptor 7 (Homo sapiens) (UniProt Q9NYK1); assay: Activation of human TLR7 transfected in HEK293 cells at 10 uM after 20 to 24 hrs by SEAP assay
T2 sequence (whole entry): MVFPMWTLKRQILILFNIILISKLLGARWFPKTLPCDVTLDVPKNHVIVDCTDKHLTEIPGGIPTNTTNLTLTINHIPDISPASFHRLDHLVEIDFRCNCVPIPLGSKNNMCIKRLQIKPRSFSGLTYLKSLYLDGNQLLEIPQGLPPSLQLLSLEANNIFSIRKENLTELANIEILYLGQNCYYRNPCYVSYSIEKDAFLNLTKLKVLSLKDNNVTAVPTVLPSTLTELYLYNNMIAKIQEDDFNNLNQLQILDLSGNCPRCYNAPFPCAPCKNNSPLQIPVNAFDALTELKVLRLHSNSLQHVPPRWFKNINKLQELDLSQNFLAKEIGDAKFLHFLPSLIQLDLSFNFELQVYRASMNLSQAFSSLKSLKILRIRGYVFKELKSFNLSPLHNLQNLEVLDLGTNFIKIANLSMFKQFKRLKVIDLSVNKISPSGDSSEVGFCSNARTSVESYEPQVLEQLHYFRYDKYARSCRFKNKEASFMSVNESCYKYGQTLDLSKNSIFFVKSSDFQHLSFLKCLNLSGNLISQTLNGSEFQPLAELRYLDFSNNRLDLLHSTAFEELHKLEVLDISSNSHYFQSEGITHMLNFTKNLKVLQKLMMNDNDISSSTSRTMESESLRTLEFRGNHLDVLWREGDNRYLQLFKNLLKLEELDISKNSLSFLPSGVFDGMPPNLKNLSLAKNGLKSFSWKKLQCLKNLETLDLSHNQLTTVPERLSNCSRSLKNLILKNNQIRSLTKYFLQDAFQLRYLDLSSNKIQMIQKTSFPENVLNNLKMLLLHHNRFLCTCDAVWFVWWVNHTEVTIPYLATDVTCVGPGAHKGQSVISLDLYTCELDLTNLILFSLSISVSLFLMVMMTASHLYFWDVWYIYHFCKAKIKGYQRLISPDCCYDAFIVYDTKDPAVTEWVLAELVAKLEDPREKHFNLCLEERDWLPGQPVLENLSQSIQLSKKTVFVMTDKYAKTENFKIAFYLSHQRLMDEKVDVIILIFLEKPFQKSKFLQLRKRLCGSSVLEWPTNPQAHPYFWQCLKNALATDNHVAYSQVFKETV

[4] = molecular target: T1, Toll-like receptor 4 (Mus musculus); assay: Activation of TLR4 in C57BL/6 mouse BMDC cells assessed as AUC of IP10 release at 5 uM after 18 hrs by ELISA relative to N-cyclohexyl-2-(4-oxo-3-phenyl-4,5-dihydro-3H-pyrimido[5,4-b]indol-2-ylthio)acetamide
[5] = molecular target: Toll-like receptor 4/MD-2/CD14 (Homo sapiens) (UniProt O00206+Q9Y6Y9+P08571); assay: Activation of human TLR4/MD-2/CD14 transfected in HEK293 cells at 10 uM after 20 to 24 hrs by SEAP assay
[6] = molecular target: T1, Toll-like receptor 4 (Mus musculus); assay: Activation of mouse TLR4 transfected in HEK293 cells assessed as NFkappaB activation after 20 to 24 hrs by SEAP assay
How it was run: (§1)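 Human or mouse TLR4 HEK-Blue cells (2.5 × 10^4/well) incubated with graded concentrations for 20–24 h; NFκB-driven SEAP in culture supernatant measured colorimetrically.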

[7] = molecular target: Toll-like receptor 2 (Homo sapiens) (UniProt O60603); assay: Activation of human TLR2 transfected in HEK293 cells at 10 uM after 20 to 24 hrs by SEAP assay
[8] = molecular target: Toll-like receptor 5 (Homo sapiens) (UniProt O60602); assay: Activation of human TLR5 transfected in HEK293 cells at 10 uM after 20 to 24 hrs by SEAP assay
[9] = molecular target: Toll-like receptor 4 (Homo sapiens) (UniProt O00206); assay: Activation of human TLR4 transfected in HEK293 cells assessed as NFkappaB activation after 20 to 24 hrs by SEAP assay; how it was run: as §1

Chain of Toll-like receptor 4 (Homo sapiens) (O00206 whole entry): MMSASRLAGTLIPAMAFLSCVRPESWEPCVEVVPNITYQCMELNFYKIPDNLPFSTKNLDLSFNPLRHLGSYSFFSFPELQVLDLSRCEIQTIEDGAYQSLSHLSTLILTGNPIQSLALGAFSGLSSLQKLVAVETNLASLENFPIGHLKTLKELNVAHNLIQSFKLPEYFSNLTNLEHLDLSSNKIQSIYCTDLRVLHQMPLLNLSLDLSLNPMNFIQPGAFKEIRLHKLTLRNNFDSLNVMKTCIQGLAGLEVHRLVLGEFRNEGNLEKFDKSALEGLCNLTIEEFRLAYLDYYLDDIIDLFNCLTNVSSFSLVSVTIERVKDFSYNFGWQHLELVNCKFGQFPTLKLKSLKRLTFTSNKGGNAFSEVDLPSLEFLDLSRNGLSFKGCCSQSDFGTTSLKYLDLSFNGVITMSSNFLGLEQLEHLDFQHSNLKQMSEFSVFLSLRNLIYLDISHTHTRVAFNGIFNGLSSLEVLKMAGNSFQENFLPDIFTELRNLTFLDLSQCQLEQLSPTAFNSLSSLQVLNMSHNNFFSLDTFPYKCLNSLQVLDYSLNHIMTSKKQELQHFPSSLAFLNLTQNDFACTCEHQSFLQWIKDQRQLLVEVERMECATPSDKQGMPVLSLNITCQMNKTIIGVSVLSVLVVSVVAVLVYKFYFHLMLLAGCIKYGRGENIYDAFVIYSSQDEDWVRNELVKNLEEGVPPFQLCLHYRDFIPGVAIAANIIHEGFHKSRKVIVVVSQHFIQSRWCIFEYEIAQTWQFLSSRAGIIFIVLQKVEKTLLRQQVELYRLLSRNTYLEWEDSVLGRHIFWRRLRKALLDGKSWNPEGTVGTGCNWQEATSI
Chain of Toll-like receptor 2 (Homo sapiens) (O60603 whole entry): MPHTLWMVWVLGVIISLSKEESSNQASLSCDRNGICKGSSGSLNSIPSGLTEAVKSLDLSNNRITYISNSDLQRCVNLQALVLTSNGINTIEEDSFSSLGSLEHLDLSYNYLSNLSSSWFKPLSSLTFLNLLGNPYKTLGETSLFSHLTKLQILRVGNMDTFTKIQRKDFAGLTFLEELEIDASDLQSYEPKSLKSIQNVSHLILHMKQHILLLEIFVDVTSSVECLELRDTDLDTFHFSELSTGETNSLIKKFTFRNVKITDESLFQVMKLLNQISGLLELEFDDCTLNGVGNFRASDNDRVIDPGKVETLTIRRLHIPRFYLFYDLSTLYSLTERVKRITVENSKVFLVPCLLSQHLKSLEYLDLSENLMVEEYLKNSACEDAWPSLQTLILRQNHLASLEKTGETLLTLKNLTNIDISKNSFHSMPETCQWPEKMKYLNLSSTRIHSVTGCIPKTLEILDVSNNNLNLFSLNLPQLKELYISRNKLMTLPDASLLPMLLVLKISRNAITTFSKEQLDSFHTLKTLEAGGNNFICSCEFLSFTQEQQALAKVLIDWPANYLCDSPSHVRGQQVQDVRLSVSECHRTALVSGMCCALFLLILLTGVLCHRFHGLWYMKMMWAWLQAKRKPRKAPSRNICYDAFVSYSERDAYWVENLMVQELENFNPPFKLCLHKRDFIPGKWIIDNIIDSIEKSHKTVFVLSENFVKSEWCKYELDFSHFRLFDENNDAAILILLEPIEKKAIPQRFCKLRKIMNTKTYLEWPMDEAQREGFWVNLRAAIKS
Chain of Toll-like receptor 5 (Homo sapiens) (O60602 whole entry): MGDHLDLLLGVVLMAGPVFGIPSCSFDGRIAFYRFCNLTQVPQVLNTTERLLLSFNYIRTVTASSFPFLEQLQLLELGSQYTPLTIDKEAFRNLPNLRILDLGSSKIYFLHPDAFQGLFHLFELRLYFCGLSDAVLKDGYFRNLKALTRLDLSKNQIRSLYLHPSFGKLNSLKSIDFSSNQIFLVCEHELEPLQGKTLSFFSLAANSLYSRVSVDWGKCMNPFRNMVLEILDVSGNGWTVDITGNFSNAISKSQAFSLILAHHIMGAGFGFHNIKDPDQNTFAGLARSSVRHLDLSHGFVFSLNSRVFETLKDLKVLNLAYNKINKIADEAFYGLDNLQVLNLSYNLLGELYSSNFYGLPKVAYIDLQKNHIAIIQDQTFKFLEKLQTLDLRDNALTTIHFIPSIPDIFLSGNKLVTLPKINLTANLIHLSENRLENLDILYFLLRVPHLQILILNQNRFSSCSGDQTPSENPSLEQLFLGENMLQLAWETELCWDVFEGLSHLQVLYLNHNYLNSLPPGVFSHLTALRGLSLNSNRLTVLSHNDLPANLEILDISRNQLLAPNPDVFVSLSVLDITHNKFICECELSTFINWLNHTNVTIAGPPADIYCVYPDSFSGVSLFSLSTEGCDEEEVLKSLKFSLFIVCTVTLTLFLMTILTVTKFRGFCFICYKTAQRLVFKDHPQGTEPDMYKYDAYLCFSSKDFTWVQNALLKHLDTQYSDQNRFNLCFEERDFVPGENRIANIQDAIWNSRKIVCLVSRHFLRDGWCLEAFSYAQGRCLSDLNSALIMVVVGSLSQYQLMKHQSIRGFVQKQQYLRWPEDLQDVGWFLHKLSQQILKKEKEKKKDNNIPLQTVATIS

Activity [1]: 100%
Activity [2]: 100%
Activity [3]: inactive
Activity [4]: 100%
Activity [5]: Active
Activity [6]: Dose-dependent effect
Activity [7]: inactive
Activity [8]: inactive
Activity [9]: Dose-dependent effect
Compound: O=C(CSc1nc2c([nH]c3ccccc32)c(=O)n1-c1ccccc1)NC1CCCCC1
